Measurements taken from the EternaBench riboswitch data.

System: MS2 coat protein
Test: apparent Kd, MS2 coat protein; higher = weaker binding; RNA-MaP array; FMN 200 µM where present
Procedure, shortened: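 The apparent Kd comes from binding curves fitted cluster by cluster, filtered, and summarised as a median. Those curves followed SNAP-549-labelled MS2 coat protein from 0.7 or 1.5 nM, doubling to 3 µM, on Illumina sequencing-chip clusters where stalled E. coli RNA polymerase had transcribed the designs, without and then with constant ligand. The buffer was 100 mM Tris-HCl pH 7.5, 80 mM KCl, 4 mM MgCl2, BSA, DTT, yeast tRNA and Tween-20, and green signal was normalised to red-channel RNA signal and control-cluster median Fmax.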

[1] = designed as: OFF switch for flavin mononucleotide, no ligand
[2] = ligand present: flavin mononucleotide, designed as: OFF switch for flavin mononucleotide
[3] = designed as: ON switch for flavin mononucleotide, no ligand
[4] = ligand present: flavin mononucleotide, designed as: ON switch for flavin mononucleotide

Sequence | apparent Kd [1] [nM] | apparent Kd [2] [nM] | apparent Kd [3] [nM] | apparent Kd [4] [nM]
GGUGUAGGAGGAUAUACAUGAGGAUCACCCAUGUGGCCACGUUGUAAGAUGACAUUAUGUAGAAGGCUUAGUGG | 90.4 | 89.8 |  | 
GGUGUCAUCGAGAAGGCCUCAACAUGAGGAUCACCCAUGUUGUAAUAUGGGAGGAUAUCGAUGAUACAGCUACGUUUCGUAGCA |  |  | 18.5 | 6.1
GGUUACAUCGGAGGAUAUCAUGUAAAUACAUGAGGAUCACCCAUGUCGAUGGAGACAUCGGAGAUUGAGAAGGCCGAUGUACCG |  |  | 170 | 7.97
GGUUAUUGCAAGGAUAUGCUUUUUUUUUAUAUUGCAGAAGGUGCAACAUGAGGAUCACCCAUGUUGGAGGGUUU | 24.5 | 42.9 |  | 
GGUUGUCAUCGUCGUCCUUUCGUUACAUGAGGAUCACCCAUGUAGGAUAUGCUGCAUUCGAUGUGGCAGAAGGGCAUGUGUGUU | 18.1 | 31.6 |  | 
GUAAAACAUGAGGAUCACCCAUGUCAACAAAGUCGAGGAUAUGGGCAAAUAAAAUAAGAACCAGAAGGCGAAUAAG |  |  | 161 | 42.6
GUAAACCUAGGAUAUACAUGAGGAUCACCCAUGUAAAGUUUCGUAAAAAGAUAAUCGAGUAGAAGGAGGUAGAU | 21.4 | 23.4 |  | 
GUAAAGUGAGGAUAUGGUAAAGUAAUUAUUUAGUAAGUAAUCCAGAAGGCACAUGAGGAUCACCCAUGUAAAUG | 31.3 | 36.8 |  | 
GUAAAUCAUGUAGGAUAUGCAUGGCGAAGCUACGCAGAAGGACAUGAGGAUCACCCAUGUUAUAGCUACCAAGUUAGGUGGCAA | 110 | 260 |  | 
GUAACUCAUGUAGGAUAUGCAUGGCGAAGCUACGCAGAAGGACAUGAGGAUCACCCAUGUUCUAGCGUCUGGAUACAGAUGCAA | 85.7 | 327 |  | 
GUAACUUAUGUGAGGAUAUAUUAUGUCUUGGUGUAGUAGAAGGCACAUGAGGAUCACCCAUGUCCAAUUGGUCU | 229 | 457 |  | 
GUACAGAGGGAGAAGGGCUAGGAGGUCCAGCUUAUGUGUGUUGCAACAUGAGGAUCACCCAUGUAGCAGGAUAUCCCUCGUACA | 40.2 | 257 |  | 
GUACAUACAAAGUUACAUGAGGAUCACCCAUGUUUAUUGGGAAGAAGGGUAACAUUAUUAGAUAUAUAGGAUAUUUCACAAUUG |  |  | 718 | 387
GUACUGACAGGAUAUACAUGAGGAUCACCCAUGUCCUUGUGCUGACAAAAGUCAGCACGUAGAAGGGUCUGUAC | 22.9 | 207 |  | 
GUAGAACAUGAGGAUCACCCAUGUGAAGACGCAUGAGGAUAUAUACGUAAAUAGCAUACGAUAGAAGGCAUGAUAA |  |  | 51.8 | 26.8
GUAGAGUAAGGAUAUGCAGAAUAGGAUAGAAUGGAUAGAAUGCAGAAGGUACAUGAGGAUCACCCAUGUAAUGU | 19.8 | 21.6 |  | 
GUAGAGUCAGGAUAUACAAGAUCGAAAGAUCGAAGAUCCAUACAUGAGGAUCACCCAUGUAGAAGGGACUCUAC | 17.1 | 35.8 |  | 
GUAGAGUCAGGAUAUACGAGAUCGAAAGAUCUGUGAUCCAUACAUGAGGAUCACCCAUGUAGAAGGGACUCUAC | 33.7 | 364 |  | 
GUAGCAAUCGGAGGAUAUUCAUACCGGAAACGGACAUGAGGAUCACCCAUGUGGCGAAAGCCUUGGGAGAAGGCCGAUUGCUAC |  |  | 614 | 21.2
GUAGCAUACCGAGGAUAUUCAUACCGUAAUCGGACAUGAGGAUCACCCAUGUGGCGAAAGCCUUGGGAGAAGGCGGAAUGCUAC |  |  | 630 | 27.6
GUAGCAUACCGAGGAUAUUCAUACGGGAAACCGACAUGAGGAUCACCCAUGUGGCGAAAGCCUUGGGAGAAGGCGGAAUGCUAC |  |  | 691 | 24.8
GUAGCAUGAUUAGGAUAUUCAGCGAGUAGAUUGACAUGAGGAUCACCCAUGUGGCGAAAGCCGAGGGAGAAGGGAUGAUGCUAC |  |  | 34.9 | 25
GUAGCAUGCAGCGAGGAUAUUCAUAUUAAAACAUGAGGAUCACCCAUGUAGGCCAAAAGGCCUUGGGAGAAGGCGCACAUGCUAC |  |  | 777 | 43.2
GUAGCAUUCUGAGGAUAUUCAUACCGGAAACGGACAUGAGGAUCACCCAUGUGGCGAAAGCCUUGGAAGAAGGCAGUAUGCUAC |  |  | 4.27 | 3.56
GUAGCAUUCUGAGGAUAUUCAUACCGGAAACGGACAUGAGGAUCACCCAUGUGGCGAAAGCCUUGGGAGAAGGCAGUAUGCUAC |  |  | 740 | 27.4
GUAGCAUUGAGAGGAUAUCCAUACCGGAAACGGACAUGAGGAUCACCCAUGUGGCGAAAGCCAUGGGAGAAGGCUCUAUGCUAC |  |  | 10.2 | 5.44
GUAGCUAGUAAAGGAUAUUAGUGUGUGUAAUAUUGAGAAGGUUACAUGAGGAUCACCCAUGUGAUCAAUCACUGUUAAGGUUGC | 6.29 | 6.33 |  | 
GUAGCUAUCGGAGGAUAUCCAUACCGGAAACGGACAUGAGGAUCACCCAUGUGGCGAAAGCCUUGGGAGAAGGCCGAUAGCUAC |  |  | 5.06 | 3.36

Sequence | apparent Kd [1] [nM] | apparent Kd [2] [nM] | apparent Kd [3] [nM] | apparent Kd [4] [nM]
GUAGCUAUCGGAGGAUAUUCAUAGCCGAAAGGCACAUGAGGAUCACCCAUGUGCGGAAACGCUUGGGAGAAGGCCGAUAGCUAC |  |  | 25 | 15.1
GUAGCUAUCGGAGGAUAUUCAUUAUACAUGAGGAUCACCCAUGUUAAAGUGGGAGAAGGCCGAUAGCUACAAGAGCGAAAGCUC |  |  | 35.8 | 8.13
GUAGCUAUUAUUAUACAUGAGGAUCACCCAUGUUACAUGUGUAAGGAUAUUGAUGUUUUUAUUAUCAAGAAGGUACUAUGCUAC |  |  | 12.3 | 8.75
GUAGCUUAUGAGAAGGCGAUCAUGAAACAUGAUCGAGGAUAUCAUGUAAACAUGAGGAUCACCCAUGUAUGGGUAUUAUGCUAC |  |  | 313 | 42.9
GUAGGGUCAGGAUAUACGGGCGGAGGGAUGUAUUGUAGUUGGUAGAAGGGACAUGAGGAUCACCCAUGUAAGAA | 29.7 | 26.2 |  | 
GUAGUAUAAAGUUCAUAAUAUAGGAUAGAAGGUGAAAAUUUGACAUGAGGAUCACCCAUGUAAUUCAAGGAUAUGUAGUUACUC |  |  | 128 | 96.5
GUAUAUAUUACAUGAGGAUCACCCAUGUCAGAACGGGUAAUCAGAAGGUACUAUUAGAGAAAGAGUAAGGAUAUGAUUAUAUAC |  |  | 329 | 33.9
GUAUAUCACUAAGGAUAUCUGUAAUUUGUUGAAACAUGAGGAUCACCCAUGUUCAUGAAUUUAUAGGAGAAGGUAGAGAUAUAC |  |  | 4.24 | 4.15
GUAUAUCACUCAGGAUAUCUGUAAUUUGUUGAAACAUGAGGAUCACCCAUGUUCAUGAAUUUAUAGGAGAAGGGAGAGAUAUAC |  |  | 4.58 | 4.69
GUAUCAUAUGAGAAGGCGAUCAUGAAACAUGAUCGAGGAUAUCAUGAAAACAUGAGGAUCACCCAUGUAUGGGUAUUAAGGUAC |  |  | 65.6 | 41.7
GUAUCGUGAGGAUAUCCAAUAUAUGACAUGAGGAUCACCCAUGUUUCCACUCGUACCUCCGGAGAAGGCACAGUUU | 32.2 | 27.9 |  | 
GUAUGUAACAAGGAUAUGCCCUCGAUACGAUUUGCAGAAGGUGUUACAUGAGGAUCACCCAUGUGGCCUUGCAU | 19.4 | 74.9 |  | 
GUAUUAAAGAUCCAUUUAUUCAACAUGAGGAUCACCCAUGUGCAGGAUAUCGUGUGUUUUAUAUUCGAGAAGGGCAAAUUCAUU | 44.6 | 104 |  | 
GUCAAGUGAGGAUAUGAUUGUACAACAGACUAACAUCUACAUCAGAAGGCACAUGAGGAUCACCCAUGUUUGUC | 17.7 | 15.8 |  | 
GUCACGUAAGGAUAUCAUUAGUUGGACAUGAGGAUCACCCAUGUGAGACUAACUCCGGCGUGAGAAGGUGCGUUAA | 13.4 | 16.7 |  | 
GUCAGCAAAUAAGGAUAUACAUCACUGCUUCGGCAGUGUAUUAAGAUCACAUGAGGAUCACCCAUGUAGAAGGUAUAAGCUGAU | 8.12 | 29.4 |  | 
GUCAGCUCGUGAGGAUAUACAACACUGCUACGGCAGUGUAUUAAGAUCACAUGAGGAUCACCCAUGUAGAAGGCACGAGCUGAU | 14 | 242 |  | 
GUCAGCUCGUGAGGAUAUACAACACUGCUUAGGCAGUGUAUUAAGAUCACAUGAGGAUCACCCAUGUAGAAGGCACGAGCUGAU | 13.6 | 222 |  | 
GUCAGCUCGUGAGGAUAUACAACACUGCUUCGGCACUGUAUUAAGAUCACAUGAGGAUCACCCAUGUAGAAGGCACGAGCUGAU | 8.62 | 104 |  | 
GUCAGCUCGUGAGGAUAUACAACACUGCUUCGGCAGUGUACUAAGAUCACAUGAGGAUCACCCAUGUAGAAGGCACGAGCUGAU | 14.6 | 246 |  | 
GUCAGCUCGUGAGGAUAUACAACACUGCUUCGGCAGUGUAUGAAGAUCACAUGAGGAUCACCCAUGUAGAAGGCACGAGCUGAU | 9.93 | 176 |  | 
GUCAGCUCGUGAGGAUAUACAACACUGCUUCGGCAGUGUAUUAAAAUCACAUGAGGAUCACCCAUGUAGAAGGCACGAGCUGAU | 5.04 | 7.7 |  | 
GUCAGCUCGUGAGGAUAUACAACACUGCUUCGGCAGUGUAUUAAGACCACAUGAGGAUCACCCAUGUAGAAGGCACGAGCUGAU | 5.18 | 14.3 |  | 
GUCAGCUCGUGAGGAUAUACAACACUGCUUCGGCAGUGUAUUAAGAUCACAUGAGGAUCACCCAUGUAGAAGGCACGAGCUGCU | 12.9 | 276 |  | 
GUCAGCUCGUGAGGAUAUACAACACUGCUUCGGCAGUGUAUUAAGAUCACAUGAGGAUCACCCAUGUAGAAGGCACGAGGUGAU | 20.5 | 245 |  | 
GUCAGCUCGUGAGGAUAUACAACACUGCUUCGGCAGUGUAUUAAGAUCACAUGAGGAUCACCCAUGUAGAAGGCACGGGCUGAU | 14 | 323 |  | 
GUCAGCUCGUGAGGAUAUACAACACUGCUUCGGCAGUGUAUUAAGAUCACAUGAGGAUCACCCAUGUAGAAGGCGCGAGCUGAU | 13.3 | 243 |  | 
